Experimental data: ChEMBL document CHEMBL1125920, “Synthesis and biological activity of 5-alkyl-1,7,8-trisubstituted-6-fluoroquinoline-3-carboxylic acids” (1991)
≈ marks a conversion by molar mass, not a printed value.

Legend:
Enterobacter cloacae = test: Antibacterial activity against gram negative organism, […] (MA2646); type: functional
Escherichia coli = test: Antibacterial activity was determined against gram negative organism, E. coli(vogel); type: functional
Method in brief: (§1)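 MIC by standard microtitration against a panel of 10 representative Gram-negative and Gram-positive organisms; values reported in µg/mL.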

Klebsiella pneumoniae = test: Antibacterial activity was determined against gram negative organism, K. pneumoniae (MGH-2); type: functional; method in brief: as §1
Pseudomonas aeruginosa = test: Antibacterial activity was determined against gram negative organism, Pseudomonas aeruginosa (UI-18); type: functional; method in brief: as §1
Bacteria = test: Antibacterial activity was determined against gram negative organism, Providencia rettgeri. (M1771); type: functional; method in brief: as §1
Streptococcus pneumoniae = test: Antibacterial activity was determined against gram positive organism, Streptococcus pneumoniae (SV-1); type: functional; method in brief: as §1
Enterococcus faecalis = test: Antibacterial activity was determined against gram positive organism, Streptococcus faecalis (MGH-2); type: functional; method in brief: as §1
Streptococcus pyogenes = test: Antibacterial activity was determined against gram positive organism, Streptococcus pyogenes (C203); type: functional; method in brief: as §1
Staphylococcus aureus [1] = test: Antibacterial activity was determined against gram positive organism, Staphylococcus aureus (H228); type: functional; method in brief: as §1
Staphylococcus aureus [2] = test: Antibacterial activity was determined against gram positive organism, Staphylococcus aureus (UC76); type: functional; method in brief: as §1
[3] = MIC ratio measured as the mean MICs of gram-negative bacteria; type: functional
Method in brief: (§2)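 Geometric mean of the MICs (µg/mL) over the Gram-negative or the Gram-positive strains of the 10-organism microtitration panel, calculated separately for each class.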

[4] = MIC ratio measured as the mean MICs of gram-positive bacteria; type: functional; method in brief: as §2
[5] = molecular target: DNA gyrase (Escherichia coli) (UniProt P0AES6+P0AES4)

Cc1c(F)c(N2CCC(C)(CN)C2)cc2c1c(=O)c(C(=O)O)cn2C1CC1 (configuration not stated)
MIC (Enterobacter cloacae): 0.1 µg/mL (≈ 0.268 µM)
MIC (Escherichia coli): 0.1 µg/mL (≈ 0.268 µM)
MIC (Klebsiella pneumoniae): 0.4 µg/mL (≈ 1.07 µM)
MIC (Pseudomonas aeruginosa): 1.6 µg/mL (≈ 4.28 µM)
MIC (Bacteria): 0.8 µg/mL (≈ 2.14 µM)
MIC (Streptococcus pneumoniae): 0.006 µg/mL (≈ 0.0161 µM)
MIC (Enterococcus faecalis): 0.1 µg/mL (≈ 0.268 µM)
MIC (Streptococcus pyogenes): 0.013 µg/mL (≈ 0.0348 µM)
MIC (Staphylococcus aureus [1]): 0.025 µg/mL (≈ 0.0669 µM)
MIC (Staphylococcus aureus [2]): 0.006 µg/mL (≈ 0.0161 µM)
Ratio [3]: 0.35
Ratio [4]: 0.016
DNA cleavage [5]: 0.75 µg/mL

CCn1cc(C(=O)O)c(=O)c2cc(F)c(N3CCNCC3)cc21 [NORFLOXACIN]
MIC (Bacteria): 0.025 µg/mL (≈ 0.0783 µM)
Ratio [3]: 0.057
Ratio [4]: 0.61
DNA cleavage [5]: 1 µg/mL

CCn1cc(C(=O)O)c(=O)c2c(C)c(F)c(N3CCNCC3)cc21
MIC (Enterobacter cloacae): 0.2 µg/mL (≈ 0.6 µM)
MIC (Escherichia coli): 0.1 µg/mL (≈ 0.3 µM)
MIC (Klebsiella pneumoniae): 0.4 µg/mL (≈ 1.2 µM)
MIC (Pseudomonas aeruginosa): 1.6 µg/mL (≈ 4.8 µM)
MIC (Bacteria): 0.4 µg/mL (≈ 1.2 µM)
MIC (Streptococcus pneumoniae): 3.1 µg/mL (≈ 9.3 µM)
MIC (Enterococcus faecalis): 1.6 µg/mL (≈ 4.8 µM)
MIC (Streptococcus pyogenes): 6.3 µg/mL (≈ 18.9 µM)
MIC (Staphylococcus aureus [1]): 3.1 µg/mL (≈ 9.3 µM)
MIC (Staphylococcus aureus [2]): 0.4 µg/mL (≈ 1.2 µM)
Ratio [3]: 0.35
Ratio [4]: 2.08
DNA cleavage [5]: 3 µg/mL

CC1(CN)CCN(c2cc3c(cc2F)c(=O)c(C(=O)O)cn3C2CC2)C1 (configuration not stated)
MIC (Enterobacter cloacae): 0.8 µg/mL (≈ 2.23 µM)
MIC (Escherichia coli): 0.2 µg/mL (≈ 0.556 µM)
MIC (Klebsiella pneumoniae): 0.4 µg/mL (≈ 1.11 µM)
MIC (Pseudomonas aeruginosa): 0.8 µg/mL (≈ 2.23 µM)
MIC (Bacteria): 0.8 µg/mL (≈ 2.23 µM)
MIC (Streptococcus pneumoniae): 0.025 µg/mL (≈ 0.0696 µM)
MIC (Enterococcus faecalis): 0.1 µg/mL (≈ 0.278 µM)
MIC (Streptococcus pyogenes): 0.05 µg/mL (≈ 0.139 µM)
Ratio [3]: 0.53
Ratio [4]: 0.044
DNA cleavage [5]: 3 µg/mL

CCn1cc(C(=O)O)c(=O)c2c(C)c(F)c(N3CCNCC3)c(F)c21
MIC (Enterobacter cloacae): 0.05 µg/mL (≈ 0.142 µM)
MIC (Escherichia coli): 0.05 µg/mL (≈ 0.142 µM)
MIC (Klebsiella pneumoniae): 0.2 µg/mL (≈ 0.569 µM)
MIC (Pseudomonas aeruginosa): 1.6 µg/mL (≈ 4.55 µM)
MIC (Bacteria): 0.4 µg/mL (≈ 1.14 µM)
MIC (Streptococcus pneumoniae): 6.3 µg/mL (≈ 17.9 µM)
MIC (Enterococcus faecalis): 3.1 µg/mL (≈ 8.82 µM)
MIC (Streptococcus pyogenes): 12.5 µg/mL (≈ 35.6 µM)
MIC (Staphylococcus aureus [1]): 0.8 µg/mL (≈ 2.28 µM)
MIC (Staphylococcus aureus [2]): 0.2 µg/mL (≈ 0.569 µM)
Ratio [3]: 0.2
Ratio [4]: 2.08
DNA cleavage [5]: 7.5 µg/mL

CC1(CN)CCN(c2c(F)cc3c(=O)c(C(=O)O)cn(C4CC4)c3c2F)C1 (configuration not stated)
MIC (Enterobacter cloacae): 0.025 µg/mL (≈ 0.0662 µM)
MIC (Escherichia coli): 0.05 µg/mL (≈ 0.132 µM)
MIC (Klebsiella pneumoniae): 0.1 µg/mL (≈ 0.265 µM)
MIC (Bacteria): 0.2 µg/mL (≈ 0.53 µM)
MIC (Streptococcus pneumoniae): 0.006 µg/mL (≈ 0.0159 µM)
MIC (Enterococcus faecalis): 0.013 µg/mL (≈ 0.0344 µM)
MIC (Streptococcus pyogenes): 0.025 µg/mL (≈ 0.0662 µM)
MIC (Staphylococcus aureus [2]): 0.003 µg/mL (≈ 0.00795 µM)
Ratio [3]: 0.1
Ratio [4]: 0.095
DNA cleavage [5]: 2.6 µg/mL

Cc1c(F)c(N2CCNCC2)c(Cl)c2c1c(=O)c(C(=O)O)cn2C1CC1
MIC (Enterobacter cloacae): 0.05 µg/mL (≈ 0.132 µM)
MIC (Escherichia coli): 0.025 µg/mL (≈ 0.0658 µM)
MIC (Klebsiella pneumoniae): 0.1 µg/mL (≈ 0.263 µM)
MIC (Pseudomonas aeruginosa): 0.2 µg/mL (≈ 0.527 µM)
MIC (Bacteria): 0.2 µg/mL (≈ 0.527 µM)
MIC (Streptococcus pneumoniae): 0.1 µg/mL (≈ 0.263 µM)
MIC (Enterococcus faecalis): 0.2 µg/mL (≈ 0.527 µM)
MIC (Streptococcus pyogenes): 0.2 µg/mL (≈ 0.527 µM)
MIC (Staphylococcus aureus [1]): 0.05 µg/mL (≈ 0.132 µM)
MIC (Staphylococcus aureus [2]): 0.025 µg/mL (≈ 0.0658 µM)
Ratio [3]: 0.087
Ratio [4]: 0.087
DNA cleavage [5]: 1.5 µg/mL

Cc1c(F)c(N2CCC(N)C2)cc2c1c(=O)c(C(=O)O)cn2-c1ccc(F)cc1F (configuration not stated)
MIC (Enterobacter cloacae): 0.05 µg/mL (≈ 0.12 µM)
MIC (Escherichia coli): 0.05 µg/mL (≈ 0.12 µM)
MIC (Klebsiella pneumoniae): 0.1 µg/mL (≈ 0.24 µM)
MIC (Pseudomonas aeruginosa): 0.8 µg/mL (≈ 1.92 µM)
MIC (Bacteria): 0.2 µg/mL (≈ 0.479 µM)
MIC (Streptococcus pneumoniae): 0.025 µg/mL (≈ 0.0599 µM)
MIC (Enterococcus faecalis): 0.1 µg/mL (≈ 0.24 µM)
MIC (Streptococcus pyogenes): 0.05 µg/mL (≈ 0.12 µM)
MIC (Staphylococcus aureus [1]): 0.05 µg/mL (≈ 0.12 µM)
MIC (Staphylococcus aureus [2]): 0.013 µg/mL (≈ 0.0311 µM)
Ratio [3]: 0.13
Ratio [4]: 0.038
DNA cleavage [5]: 0.37 µg/mL

CCn1cc(C(=O)O)c(=O)c2c(C)c(F)c(N3CCC(N)C3)c(F)c21 (configuration not stated)
MIC (Enterobacter cloacae): 0.05 µg/mL (≈ 0.142 µM)
MIC (Escherichia coli): 0.05 µg/mL (≈ 0.142 µM)
MIC (Klebsiella pneumoniae): 0.2 µg/mL (≈ 0.569 µM)
MIC (Pseudomonas aeruginosa): 1.6 µg/mL (≈ 4.55 µM)
MIC (Bacteria): 0.4 µg/mL (≈ 1.14 µM)
MIC (Streptococcus pneumoniae): 1.6 µg/mL (≈ 4.55 µM)
MIC (Enterococcus faecalis): 0.8 µg/mL (≈ 2.28 µM)
MIC (Streptococcus pyogenes): 3.1 µg/mL (≈ 8.82 µM)
MIC (Staphylococcus aureus [1]): 0.4 µg/mL (≈ 1.14 µM)
MIC (Staphylococcus aureus [2]): 0.1 µg/mL (≈ 0.285 µM)
Ratio [3]: 0.2
Ratio [4]: 0.69
DNA cleavage [5]: 3 µg/mL

Cc1c(F)c(N2CCC(N)C2)c(Cl)c2c1c(=O)c(C(=O)O)cn2C1CC1 (configuration not stated)
MIC (Enterobacter cloacae): 0.05 µg/mL (≈ 0.132 µM)
MIC (Escherichia coli): 0.013 µg/mL (≈ 0.0342 µM)
MIC (Klebsiella pneumoniae): 0.05 µg/mL (≈ 0.132 µM)
MIC (Pseudomonas aeruginosa): 0.2 µg/mL (≈ 0.527 µM)
MIC (Bacteria): 0.05 µg/mL (≈ 0.132 µM)
MIC (Streptococcus pneumoniae): 0.025 µg/mL (≈ 0.0658 µM)
MIC (Enterococcus faecalis): 0.05 µg/mL (≈ 0.132 µM)
MIC (Streptococcus pyogenes): 0.05 µg/mL (≈ 0.132 µM)
MIC (Staphylococcus aureus [1]): 0.025 µg/mL (≈ 0.0658 µM)
MIC (Staphylococcus aureus [2]): 0.013 µg/mL (≈ 0.0342 µM)
Ratio [3]: 0.05
Ratio [4]: 0.029
DNA cleavage [5]: 0.3 µg/mL

CCc1c(F)c(N2CCC(N)C2)cc2c1c(=O)c(C(=O)O)cn2C1CC1 (configuration not stated)
MIC (Enterobacter cloacae): 0.8 µg/mL (≈ 2.23 µM)
MIC (Escherichia coli): 0.4 µg/mL (≈ 1.11 µM)
MIC (Klebsiella pneumoniae): 1.6 µg/mL (≈ 4.45 µM)
MIC (Pseudomonas aeruginosa): 12.5 µg/mL (≈ 34.8 µM)
MIC (Bacteria): 6.3 µg/mL (≈ 17.5 µM)
MIC (Streptococcus pneumoniae): 1.6 µg/mL (≈ 4.45 µM)
MIC (Enterococcus faecalis): 25 µg/mL (≈ 69.6 µM)
MIC (Streptococcus pyogenes): 3.1 µg/mL (≈ 8.63 µM)
MIC (Staphylococcus aureus [1]): 12.5 µg/mL (≈ 34.8 µM)
MIC (Staphylococcus aureus [2]): 3.1 µg/mL (≈ 8.63 µM)
Ratio [3]: 2.09
Ratio [4]: 5.45

CCn1cc(C(=O)O)c(=O)c2c(C)c(F)c(N3CCC(N)C3)cc21 (configuration not stated)
MIC (Enterobacter cloacae): 0.2 µg/mL (≈ 0.6 µM)
MIC (Escherichia coli): 0.2 µg/mL (≈ 0.6 µM)
MIC (Klebsiella pneumoniae): 0.8 µg/mL (≈ 2.4 µM)
MIC (Pseudomonas aeruginosa): 3.1 µg/mL (≈ 9.3 µM)
MIC (Bacteria): 1.6 µg/mL (≈ 4.8 µM)
MIC (Streptococcus pneumoniae): 1.6 µg/mL (≈ 4.8 µM)
MIC (Enterococcus faecalis): 1.6 µg/mL (≈ 4.8 µM)
MIC (Streptococcus pyogenes): 3.1 µg/mL (≈ 9.3 µM)
MIC (Staphylococcus aureus [1]): 1.6 µg/mL (≈ 4.8 µM)
MIC (Staphylococcus aureus [2]): 0.4 µg/mL (≈ 1.2 µM)
Ratio [3]: 0.69
Ratio [4]: 1.38
DNA cleavage [5]: 6.3 µg/mL
